Results from article PMC5131535 (ACS chemical neuroscience, 2016).
pIC50: −log10 of the molar value.

Experiments:
Assay type in all cases: cell-based
Kir2.1 = target: T1, Kir2.1 (Homo sapiens, UniProt P63252); test: Tl+ flux selectivity assay, Kir2.1; details: for Kir Channel Selectivity (Fold) 2.1: Thallium flux, Kir7.1 over Kir2.1
T1 sequence (P63252 1-427): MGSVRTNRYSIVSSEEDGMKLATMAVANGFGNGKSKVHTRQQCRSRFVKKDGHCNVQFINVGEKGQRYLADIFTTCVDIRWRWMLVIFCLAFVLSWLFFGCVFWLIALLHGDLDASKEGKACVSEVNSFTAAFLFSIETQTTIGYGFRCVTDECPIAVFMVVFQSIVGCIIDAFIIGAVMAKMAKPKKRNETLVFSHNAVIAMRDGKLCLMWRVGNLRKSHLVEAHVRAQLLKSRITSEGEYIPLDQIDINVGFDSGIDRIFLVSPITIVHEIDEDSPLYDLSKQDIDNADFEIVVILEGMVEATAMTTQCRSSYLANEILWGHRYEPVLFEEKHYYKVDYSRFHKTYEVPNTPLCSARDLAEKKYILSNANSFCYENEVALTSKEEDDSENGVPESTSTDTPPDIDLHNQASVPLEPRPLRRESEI
Outline: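 Tetracycline-inducible stable T-REx-HEK-293 lines, induced overnight with 1 µg/ml tetracycline in DMEM/10% dialyzed FBS. Cells loaded 1 hr with 1.2 µM Thallos-AM in HBSS/20 mM HEPES pH 7.3 with 0.01% Pluronic F-127. Baseline fluorescence (ex 470, em 540 nm) read at 1 Hz before adding stimulus buffer with 1.8 mM Tl₂SO₄. Traces normalized to first point and vehicle-subtracted; slope taken 5–20 s post-Tl⁺; IC50 by nonlinear regression of CRCs.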

Kir2.3 = target: T2, Kir2.3 (Homo sapiens, UniProt P48050); test: Tl+ flux selectivity assay, Kir2.3; details: for Kir Channel Selectivity (Fold) 2.3: Thallium flux, Kir7.1 over Kir2.3
T2 sequence (P48050 1-445): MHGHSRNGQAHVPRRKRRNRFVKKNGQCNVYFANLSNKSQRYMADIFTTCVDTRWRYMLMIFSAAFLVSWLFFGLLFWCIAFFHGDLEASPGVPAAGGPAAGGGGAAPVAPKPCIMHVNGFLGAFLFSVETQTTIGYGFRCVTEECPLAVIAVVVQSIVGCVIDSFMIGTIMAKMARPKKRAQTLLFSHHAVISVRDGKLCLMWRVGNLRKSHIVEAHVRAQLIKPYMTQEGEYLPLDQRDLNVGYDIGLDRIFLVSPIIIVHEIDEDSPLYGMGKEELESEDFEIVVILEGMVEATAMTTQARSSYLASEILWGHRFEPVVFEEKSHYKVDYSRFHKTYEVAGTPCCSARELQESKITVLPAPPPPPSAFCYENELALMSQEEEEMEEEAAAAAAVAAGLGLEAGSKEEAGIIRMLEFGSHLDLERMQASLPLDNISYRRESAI

Kir3.1/3.2 = target: T3, Kir3.1/3.2 (Homo sapiens, UniProt P48051+P48549); test: Tl+ flux selectivity assay, Kir3.1/3.2; details: for Kir Channel Selectivity (Fold) 3.1/3.2: Thallium flux, Kir7.1 over Kir3.1/3.2
T3 sequence (P48549 1-501): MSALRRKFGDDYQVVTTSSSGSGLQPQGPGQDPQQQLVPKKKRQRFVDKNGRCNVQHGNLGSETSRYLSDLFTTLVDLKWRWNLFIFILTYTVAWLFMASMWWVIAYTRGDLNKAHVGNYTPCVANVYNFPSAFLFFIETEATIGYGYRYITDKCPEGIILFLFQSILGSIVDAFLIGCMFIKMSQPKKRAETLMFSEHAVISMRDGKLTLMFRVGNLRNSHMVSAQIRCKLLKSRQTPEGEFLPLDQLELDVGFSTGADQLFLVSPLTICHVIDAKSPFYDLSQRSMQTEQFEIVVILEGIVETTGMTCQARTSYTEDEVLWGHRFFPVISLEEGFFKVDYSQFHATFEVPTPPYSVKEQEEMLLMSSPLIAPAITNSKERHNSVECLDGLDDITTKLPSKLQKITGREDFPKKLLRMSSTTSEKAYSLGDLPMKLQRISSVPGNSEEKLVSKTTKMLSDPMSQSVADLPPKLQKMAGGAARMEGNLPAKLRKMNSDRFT
T3 sequence (P48051 1-423): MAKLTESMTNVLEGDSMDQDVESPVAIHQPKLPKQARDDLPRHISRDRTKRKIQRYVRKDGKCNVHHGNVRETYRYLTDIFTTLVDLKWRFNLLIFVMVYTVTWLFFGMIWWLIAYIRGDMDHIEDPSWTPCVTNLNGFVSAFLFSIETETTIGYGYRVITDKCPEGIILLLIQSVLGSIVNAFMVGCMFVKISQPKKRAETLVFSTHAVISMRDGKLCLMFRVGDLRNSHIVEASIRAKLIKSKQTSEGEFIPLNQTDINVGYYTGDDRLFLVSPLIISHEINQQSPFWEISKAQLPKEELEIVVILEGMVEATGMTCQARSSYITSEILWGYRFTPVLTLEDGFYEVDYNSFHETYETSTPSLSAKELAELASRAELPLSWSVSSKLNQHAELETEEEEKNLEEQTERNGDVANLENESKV

Kir2.2 = target: T4, Kir2.2 (Homo sapiens, UniProt Q14500); test: Tl+ flux selectivity assay, Kir2.2; details: for Kir Channel Selectivity (Fold) 2.2: Thallium flux, Kir7.1 over Kir2.2
T4 sequence (Q14500 1-433): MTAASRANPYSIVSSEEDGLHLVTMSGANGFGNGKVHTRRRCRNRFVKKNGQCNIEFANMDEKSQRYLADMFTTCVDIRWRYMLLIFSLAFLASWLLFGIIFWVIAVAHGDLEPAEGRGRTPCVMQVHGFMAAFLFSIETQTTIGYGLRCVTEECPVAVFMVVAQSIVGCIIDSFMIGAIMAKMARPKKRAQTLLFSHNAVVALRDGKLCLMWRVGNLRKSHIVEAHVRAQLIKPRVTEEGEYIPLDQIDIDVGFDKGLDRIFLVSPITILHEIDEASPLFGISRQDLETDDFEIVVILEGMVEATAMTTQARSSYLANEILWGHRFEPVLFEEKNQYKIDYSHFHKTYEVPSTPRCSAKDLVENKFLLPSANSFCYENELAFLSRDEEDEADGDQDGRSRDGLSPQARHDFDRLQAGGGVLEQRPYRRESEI

Row | Kir Channel Selectivity (Fold) 2.1 (Kir2.1; listed as 19 (ML418)) [Fold] | Kir Channel Selectivity (Fold) 2.3 (Kir2.3; listed as 19 (ML418)) [Fold] | Kir Channel Selectivity (Fold) 3.1/3.2 (Kir3.1/3.2; listed as 19 (ML418)) [Fold] | Kir Channel Selectivity (Fold) 2.2 (Kir2.2; listed as 19 (ML418)) [Fold] | SMILES | Kir2.1 IC50 (Tl+ flux) (Kir2.1) | Kir Channel Selectivity (Fold) 2.1 (Kir2.1) | pIC50 (Kir2.1; read-out: Kir2.1 IC50 (Tl+ flux)) | Kir Channel Selectivity (Fold) 2.3 (Kir2.3) | pIC50 (Kir2.3; read-out: Kir2.3 IC50 (Tl+ flux)) | Kir Channel Selectivity (Fold) 3.1/3.2 (Kir3.1/3.2) | pIC50 (Kir3.1/3.2; read-out: Kir3.1/3.2 IC50 (Tl+ flux)) | Kir Channel Selectivity (Fold) 2.2 (Kir2.2) | pIC50 (Kir2.2; read-out: Kir2.2 IC50 (Tl+ flux))
1 |  |  |  |  | Oc1c(CN2CCC(Cc3ccccc3)CC2)cc(Cl)c2cccnc12 [VU714] | insensitive | >5 Fold | < 4.52 | >5 Fold | < 4.52 | >5 Fold | < 4.52 | >5 Fold | < 4.52
2 | >23 | >23 | >23 | >23 | CC(C)OC(=O)NC1CCN(Cc2cc(Cl)c3cccnc3c2O)CC1 [Compound 19, iso-Propyl (1-((5-chloro-8-hydroxyquinolin-7-yl)methyl)piperidin-4-yl)carbamate] |  | at least 23 Fold |  | at least 23 Fold |  | at least 23 Fold |  | at least 23 Fold | 
